ChEMBL document CHEMBL2331542, “Synthesis and in vitro antibacterial activity of quinolone/naphthyridone derivatives containing 3-alkoxyimino-4-(methyl)aminopiperidine scaffolds” (2013)
Converted amounts (≈) assume the structure as drawn.

These compounds were tested on Staphylococcus aureus (assay: Antibacterial activity against methicillin-sensitive Staphylococcus aureus isolate 12-6).
Type: functional
Procedure, shortened: (§1)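 MIC determined in vitro by a standard technique and defined as the lowest compound concentration giving complete inhibition of bacterial growth. The Gram-positive and Gram-negative panels were tested alongside gemifloxacin, levofloxacin and ciprofloxacin reference drugs.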
With `CO/N=C1\CN(c2nc3c(cc2F)c(=O)c(C(=O)O)cn3C2CC2)CCC1N` (stereo unspecified) the MIC was 0.25 µg/mL (≈ 0.642 µM).

What follows are compounds tested on Escherichia coli (assay: Antibacterial activity against Escherichia coli isolate 12-1).
Type: functional
Procedure, shortened: as §1
In the case of `CO/N=C1\CN(c2nc3c(cc2F)c(=O)c(C(=O)O)cn3C2CC2)CCC1N` (stereo unspecified), the MIC is reported as 2 µg/mL (≈ 5.14 µM).

The compounds below were run on Streptococcus pneumoniae (assay: Antibacterial activity against Streptococcus pneumoniae isolate 12-5).
Type: functional
Procedure, shortened: as §1
`CO/N=C1\CN(c2nc3c(cc2F)c(=O)c(C(=O)O)cn3C2CC2)CCC1N` (stereo unspecified) showed an MIC of 4 µg/mL (≈ 10.3 µM).

Each compound was assayed on Escherichia coli (assay: Antibacterial activity against Escherichia coli isolate 12-4).
Type: functional
Procedure, shortened: as §1
With `CO/N=C1\CN(c2nc3c(cc2F)c(=O)c(C(=O)O)cn3C2CC2)CCC1N` (stereo unspecified) the MIC was over 128 µg/mL.

What follows are compounds tested on Klebsiella pneumoniae (assay: Antibacterial activity against extended-spectrum beta-lactamase-producing Klebsiella pneumoniae isolate 12-2).
Type: functional
Procedure, shortened: as §1
`CO/N=C1\CN(c2nc3c(cc2F)c(=O)c(C(=O)O)cn3C2CC2)CCC1N` (stereo unspecified) showed an MIC of 8 µg/mL (≈ 20.5 µM).

The compounds below were run on Staphylococcus epidermidis (assay: Antibacterial activity against methicillin-sensitive Staphylococcus epidermidis isolate 12-2).
Type: functional
Procedure, shortened: as §1
`CO/N=C1\CN(c2nc3c(cc2F)c(=O)c(C(=O)O)cn3C2CC2)CCC1N` (stereo unspecified) gave an MIC of 2 µg/mL (≈ 5.14 µM).

The compounds below were run on Staphylococcus aureus (assay: Antibacterial activity against methicillin-resistant Staphylococcus aureus isolate 12-3).
Type: functional
Procedure, shortened: (§2)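 MIC determined in vitro by standard techniques, defined as the lowest compound concentration giving complete inhibition of bacterial growth. Gemifloxacin, levofloxacin and ciprofloxacin were tested alongside as reference drugs.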
Work on `CO/N=C1\CN(c2nc3c(cc2F)c(=O)c(C(=O)O)cn3C2CC2)CCC1N` (stereo unspecified) yielded an MIC of 0.25 µg/mL (≈ 0.642 µM).

What follows are compounds tested on Staphylococcus aureus (assay: Antibacterial activity against methicillin-sensitive Staphylococcus aureus isolate 12-7).
Type: functional
Procedure, shortened: as §1
`CO/N=C1\CN(c2nc3c(cc2F)c(=O)c(C(=O)O)cn3C2CC2)CCC1N` (stereo unspecified) showed an MIC of 32 µg/mL (≈ 82.2 µM).

What follows are compounds tested on Klebsiella pneumoniae (assay: Antibacterial activity against extended-spectrum beta-lactamase-producing Klebsiella pneumoniae isolate 12-4).
Type: functional
Procedure, shortened: as §1
`CO/N=C1\CN(c2nc3c(cc2F)c(=O)c(C(=O)O)cn3C2CC2)CCC1N` (stereo unspecified) showed an MIC of over 128 µg/mL.

These compounds were tested on Streptococcus pneumoniae (assay: Antibacterial activity against Streptococcus pneumoniae isolate 12-2).
Type: functional
Procedure, shortened: as §1
Work on `CO/N=C1\CN(c2nc3c(cc2F)c(=O)c(C(=O)O)cn3C2CC2)CCC1N` (stereo unspecified) yielded an MIC of 0.25 µg/mL (≈ 0.642 µM).

These compounds were tested on Staphylococcus aureus (assay: Antibacterial activity against methicillin-resistant Staphylococcus aureus isolate 12-15).
Type: functional
Procedure, shortened: as §2
`CO/N=C1\CN(c2nc3c(cc2F)c(=O)c(C(=O)O)cn3C2CC2)CCC1N` (stereo unspecified) showed an MIC of 0.25 µg/mL (≈ 0.642 µM).

The compounds below were run on Staphylococcus epidermidis (assay: Antibacterial activity against methicillin-sensitive Staphylococcus epidermidis isolate 12-3).
Type: functional
Procedure, shortened: as §1
`CO/N=C1\CN(c2nc3c(cc2F)c(=O)c(C(=O)O)cn3C2CC2)CCC1N` (stereo unspecified) showed an MIC of 0.5 µg/mL (≈ 1.28 µM).

Each compound was assayed on Staphylococcus aureus (assay: Antibacterial activity against methicillin-resistant Staphylococcus aureus isolate 12-13).
Type: functional
Procedure, shortened: as §2
Work on `CO/N=C1\CN(c2nc3c(cc2F)c(=O)c(C(=O)O)cn3C2CC2)CCC1N` (stereo unspecified) yielded an MIC of 0.25 µg/mL (≈ 0.642 µM).

These compounds were tested on Klebsiella pneumoniae (assay: Antibacterial activity against extended-spectrum beta-lactamase-producing Klebsiella pneumoniae isolate 12-1).
Type: functional
Procedure, shortened: as §1
`CO/N=C1\CN(c2nc3c(cc2F)c(=O)c(C(=O)O)cn3C2CC2)CCC1N` (stereo unspecified) was tested, and the MIC was 8 µg/mL (≈ 20.5 µM).

The compounds below were run on Staphylococcus epidermidis (assay: Antibacterial activity against methicillin-sensitive Staphylococcus epidermidis isolate 12-1).
Type: functional
Procedure, shortened: as §1
In the case of `CO/N=C1\CN(c2nc3c(cc2F)c(=O)c(C(=O)O)cn3C2CC2)CCC1N` (stereo unspecified), the MIC is reported as 0.5 µg/mL (≈ 1.28 µM).

What follows are compounds tested on Staphylococcus aureus (assay: Antibacterial activity against methicillin-sensitive Staphylococcus aureus isolate 12-10).
Type: functional
Procedure, shortened: as §1
`CO/N=C1\CN(c2nc3c(cc2F)c(=O)c(C(=O)O)cn3C2CC2)CCC1N` (stereo unspecified) gave an MIC of 2 µg/mL (≈ 5.14 µM).

What follows are compounds tested on Escherichia coli (assay: Antibacterial activity against extended-spectrum beta-lactamase-producing Escherichia coli isolate 12-1).
Type: functional
Procedure, shortened: as §1
For `CO/N=C1\CN(c2nc3c(cc2F)c(=O)c(C(=O)O)cn3C2CC2)CCC1N` (stereo unspecified), the MIC was over 128 µg/mL.

The compounds below were run on Escherichia coli (assay: Antibacterial activity against Escherichia coli ATCC 25922).
Type: functional
Procedure, shortened: as §1
For `CO/N=C1\CN(c2nc3c(cc2F)c(=O)c(C(=O)O)cn3C2CC2)CCC1N` (stereo unspecified), the MIC was 32 µg/mL (≈ 82.2 µM).

What follows are compounds tested on Staphylococcus epidermidis (assay: Antibacterial activity against methicillin-resistant Staphylococcus epidermidis isolate 12-33).
Type: functional
Procedure, shortened: as §2
For `CO/N=C1\CN(c2nc3c(cc2F)c(=O)c(C(=O)O)cn3C2CC2)CCC1N` (stereo unspecified), the MIC was 4 µg/mL (≈ 10.3 µM).

The compounds below were run on Escherichia coli (assay: Antibacterial activity against extended-spectrum beta-lactamase-producing Escherichia coli isolate 12-2).
Type: functional
Procedure, shortened: as §1
`CO/N=C1\CN(c2nc3c(cc2F)c(=O)c(C(=O)O)cn3C2CC2)CCC1N` (stereo unspecified) was tested, and the MIC was 64 µg/mL (≈ 164 µM).

The compounds below were run on Escherichia coli (assay: Antibacterial activity against extended-spectrum beta-lactamase-producing Escherichia coli isolate 12-4).
Type: functional
Procedure, shortened: as §1
For `CO/N=C1\CN(c2nc3c(cc2F)c(=O)c(C(=O)O)cn3C2CC2)CCC1N` (stereo unspecified), the MIC was 32 µg/mL (≈ 82.2 µM).

The compounds below were run on Pseudomonas aeruginosa (assay: Antibacterial activity against Pseudomonas aeruginosa isolate 12-2).
Type: functional
Procedure, shortened: as §1
`CO/N=C1\CN(c2nc3c(cc2F)c(=O)c(C(=O)O)cn3C2CC2)CCC1N` (stereo unspecified) showed an MIC of 8 µg/mL (≈ 20.5 µM).

These compounds were tested on Klebsiella pneumoniae (assay: Antibacterial activity against Klebsiella pneumoniae isolate 12-1).
Type: functional
Procedure, shortened: as §1
With `CO/N=C1\CN(c2nc3c(cc2F)c(=O)c(C(=O)O)cn3C2CC2)CCC1N` (stereo unspecified) the MIC was 0.25 µg/mL (≈ 0.642 µM).

These compounds were tested on Klebsiella pneumoniae (assay: Antibacterial activity against Klebsiella pneumoniae isolate 12-2).
Type: functional
Procedure, shortened: as §1
For `CO/N=C1\CN(c2nc3c(cc2F)c(=O)c(C(=O)O)cn3C2CC2)CCC1N` (stereo unspecified), the MIC was 0.25 µg/mL (≈ 0.642 µM).

These compounds were tested on Klebsiella pneumoniae (assay: Antibacterial activity against Klebsiella pneumoniae isolate 12-4).
Type: functional
Procedure, shortened: as §1
For `CO/N=C1\CN(c2nc3c(cc2F)c(=O)c(C(=O)O)cn3C2CC2)CCC1N` (stereo unspecified), the MIC was 0.125 µg/mL (≈ 0.321 µM).

What follows are compounds tested on Staphylococcus epidermidis (assay: Antibacterial activity against methicillin-resistant Staphylococcus epidermidis isolate 12-35).
Type: functional
Procedure, shortened: as §2
In the case of `CO/N=C1\CN(c2nc3c(cc2F)c(=O)c(C(=O)O)cn3C2CC2)CCC1N` (stereo unspecified), the MIC is reported as 2 µg/mL (≈ 5.14 µM).

These compounds were tested on Pseudomonas aeruginosa (assay: Antibacterial activity against Pseudomonas aeruginosa isolate 12-1).
Type: functional
Procedure, shortened: as §1
With `CO/N=C1\CN(c2nc3c(cc2F)c(=O)c(C(=O)O)cn3C2CC2)CCC1N` (stereo unspecified) the MIC was 8 µg/mL (≈ 20.5 µM).

The compounds below were run on Staphylococcus epidermidis (assay: Antibacterial activity against methicillin-resistant Staphylococcus epidermidis isolate 12-5).
Type: functional
Procedure, shortened: as §2
With `CO/N=C1\CN(c2nc3c(cc2F)c(=O)c(C(=O)O)cn3C2CC2)CCC1N` (stereo unspecified) the MIC was 2 µg/mL (≈ 5.14 µM).

These compounds were tested on Escherichia coli (assay: Antibacterial activity against Escherichia coli isolate 12-5).
Type: functional
Procedure, shortened: as §1
With `CO/N=C1\CN(c2nc3c(cc2F)c(=O)c(C(=O)O)cn3C2CC2)CCC1N` (stereo unspecified) the MIC was over 128 µg/mL.

The compounds below were run on Pseudomonas aeruginosa (assay: Antibacterial activity against Pseudomonas aeruginosa ATCC 27853).
Type: functional
Procedure, shortened: as §1
`CO/N=C1\CN(c2nc3c(cc2F)c(=O)c(C(=O)O)cn3C2CC2)CCC1N` (stereo unspecified) showed an MIC of 32 µg/mL (≈ 82.2 µM).

What follows are compounds tested on Staphylococcus aureus (assay: Antibacterial activity against Staphylococcus aureus […]).
Type: functional
Procedure, shortened: as §1
Compound `CO/N=C1\CN(c2nc3c(cc2F)c(=O)c(C(=O)O)cn3C2CC2)CCC1N` (stereo unspecified) has an MIC of 0.25 µg/mL (≈ 0.642 µM).
